Active and inactive are the calls of the source. The rule behind the calls is not given here.
Key:
J774.A1 [1] = experiment: Antiinflammatory activity in mouse J774A.1 cells assessed as inhibition of lipopolysaccharide-induced TNFalpha production pretreated for 2 hrs at 10 uM before LPS challenge; type: functional
Method in brief: (§1)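 J774A.1 macrophages pretreated 2 h with test agent at 10 μM or vehicle, then stimulated with LPS 0.5 μg/ml for 24 h. Media collected and centrifuged (14,000 rpm, 5 min); TNF-α and IL-6 quantified by mouse ELISA kits. Total protein of viable cell pellets measured by Bio-Rad protein assay. Results expressed as percent of LPS control.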

J774.A1 [2] = experiment: Antiinflammatory activity in mouse J774A.1 cells assessed as inhibition of lipopolysaccharide-induced IL6 production pretreated for 2 hrs at 10 uM before LPS challenge; type: functional, cell-based; method in brief: as §1

COc1cc(/C=C2\CCC/C(=C\c3ccc(OC4CCCCO4)c(OC)c3)C2=O)ccc1OC1CCCCO1 (stereo not drawn)
Activity (J774.A1 [1]): Active

CN(C)c1ccc(/C=C2\CCC/C(=C\c3ccc(N(C)C)cc3)C2=O)cc1
Activity (J774.A1 [1]): Active | Activity (J774.A1 [2]): Active

COc1cc(/C=C2\CC/C(=C\c3ccc(OC4CCCCO4)c(OC)c3)C2=O)ccc1OC1CCCCO1 (stereo not drawn)
Activity (J774.A1 [1]): Active

O=C1/C(=C/c2ccc(Br)o2)CCC/C1=C\c1ccc(Br)o1
Activity (J774.A1 [1]): Active

CN(C)c1ccc(/C=C/C(=O)/C=C/c2ccc(N(C)C)cc2)cc1
Activity (J774.A1 [1]): Active | Activity (J774.A1 [2]): Active

CN(C)CCCOc1ccc(/C=C2\CC/C(=C\c3ccc(OCCCN(C)C)cc3)C2=O)cc1
Activity (J774.A1 [1]): Active | Activity (J774.A1 [2]): Active

Cc1ccc(/C=C2\CC/C(=C\c3ccc(C)s3)C2=O)s1
Activity (J774.A1 [1]): Active

COc1cc(/C=C2\CCC/C(=C\c3ccc(O)c(OC)c3)C2=O)ccc1O
Activity (J774.A1 [1]): Active | Activity (J774.A1 [2]): Active

COc1cc(/C=C2\CC/C(=C\c3ccc(O)c(OC)c3)C2=O)ccc1O
Activity (J774.A1 [1]): Active | Activity (J774.A1 [2]): Active

O=C(/C=C/c1ccc(OC2CCCCO2)cc1)/C=C/c1ccc(OC2CCCCO2)cc1 (stereo not drawn)
Activity (J774.A1 [1]): Active

C=CCOc1ccc(/C=C2\CCC/C(=C\c3ccc(OCC=C)cc3)C2=O)cc1
Activity (J774.A1 [1]): Active

COc1cc(/C=C/C(=O)CC(=O)/C=C/c2ccc(O)c(OC)c2)ccc1O
Activity (J774.A1 [1]): Active

COc1cc(/C=C/C(=O)/C=C/c2ccc(O)c(OC)c2)ccc1O
Activity (J774.A1 [1]): Active | Activity (J774.A1 [2]): Active

C=CCOc1ccc(/C=C/C(=O)/C=C/c2ccc(OCC=C)cc2)cc1
Activity (J774.A1 [1]): Active

CN(C)c1ccc(/C=C2\CC/C(=C\c3ccc(N(C)C)cc3)C2=O)cc1
Activity (J774.A1 [1]): Active | Activity (J774.A1 [2]): Active

O=C1/C(=C/c2cccs2)CC/C1=C\c1cccs1
Activity (J774.A1 [1]): Active

From ChEMBL document CHEMBL1141592, “Synthesis and anti-inflammatory activities of mono-carbonyl analogues of curcumin” (2008)
